Measurements reported in article PMC4253050 (Cellular signalling, 2014).

Columns and labels:
kB1R [1] = target: T1, kB1R (Homo sapiens, UniProt P46663); assay: [3H]DAKD binding and endocytosis assay, cell surface kB1R, HEK293 cells; settings: HEK cells stably expressing kB1R and kB2R; 10 min, 37 °C (DAKD 1 μM), no acid wash; 4 nM [3H]DAKD 90 min on ice; n=3
T1 sequence (P46663 1-353): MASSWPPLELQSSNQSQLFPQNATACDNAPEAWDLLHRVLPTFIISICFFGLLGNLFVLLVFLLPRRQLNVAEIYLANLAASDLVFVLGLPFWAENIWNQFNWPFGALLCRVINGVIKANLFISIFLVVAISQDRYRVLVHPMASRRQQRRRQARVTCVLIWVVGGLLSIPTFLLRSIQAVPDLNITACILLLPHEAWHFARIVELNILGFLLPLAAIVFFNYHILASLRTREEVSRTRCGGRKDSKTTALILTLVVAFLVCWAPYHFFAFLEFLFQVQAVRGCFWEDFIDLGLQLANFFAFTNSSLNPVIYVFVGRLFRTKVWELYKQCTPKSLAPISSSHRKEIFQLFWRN
Method in brief: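 Confluent monolayers were rinsed three times in warm PBS and exposed to unlabelled agonist or vehicle (PBS). They were washed with ice-cold PBS, and binding was then done on ice. Cells were washed three times in cold PBS, lysed in 0.2 M NaOH and counted by scintillation. Total binding was taken as label bound in cells given PBS alone.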

[2] = tested on: human lung microvascular endothelial cells (HLMVEC); assay: Transendothelial electrical resistance; format: cell-based; settings: cytokine-treated HLMVEC; 100 nM; BK in the presence of MGTA; n = 4
Method in brief: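 Primary HLMVEC (passage 3–6) were grown to confluence on gold electrodes coated with 10 μg/ml fibronectin. Cells were cytokine-primed for 16 h with IL-1β plus 100 U/ml IFN-γ, then moved to EBM-2 with 1% FBS for 1 h and impedance-monitored (ECIS) until baseline was stable. BK samples were pretreated with 40 μM MGTA. Cells received ±100 nM BK for 10 min, then 100 nM DAKD or vehicle, with or without 200 μM pyrogallol; TER recorded.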

kB1R [3] = target: T1, kB1R; assay: Phosphoinositide turnover; format: cell-based; settings: stably co-expressing HEK cells; 1 μM
kB1R [4] = target: T1, kB1R; assay: [3H]Arachidonic acid release, kB1R-mediated, cells co-expressing kB1R and kB2R; format: cell-based; settings: stably co-expressing HEK cells (so in the source); 1 μM
Method in brief: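 Cells at ~80% confluence were labelled for 18–24 h in growth medium with 0.1% FBS and 1 μCi/ml [³H]arachidonic acid. They were washed three times in HAM's/F12 buffer (HEPES, NaHCO₃, 0.1% fat-free BSA), then incubated with agonist in that buffer at 37 °C. Released label in the collected medium was counted by liquid scintillation.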

kB2R = target: T2, kB2R (Homo sapiens, UniProt P30411); assay: Intracellular Ca2+ response; format: cell-based; settings: HEK cells stably expressing kB1R and kB2R; first 1 μM DAKD, then 1 μM KD
T2 sequence (P30411 1-391): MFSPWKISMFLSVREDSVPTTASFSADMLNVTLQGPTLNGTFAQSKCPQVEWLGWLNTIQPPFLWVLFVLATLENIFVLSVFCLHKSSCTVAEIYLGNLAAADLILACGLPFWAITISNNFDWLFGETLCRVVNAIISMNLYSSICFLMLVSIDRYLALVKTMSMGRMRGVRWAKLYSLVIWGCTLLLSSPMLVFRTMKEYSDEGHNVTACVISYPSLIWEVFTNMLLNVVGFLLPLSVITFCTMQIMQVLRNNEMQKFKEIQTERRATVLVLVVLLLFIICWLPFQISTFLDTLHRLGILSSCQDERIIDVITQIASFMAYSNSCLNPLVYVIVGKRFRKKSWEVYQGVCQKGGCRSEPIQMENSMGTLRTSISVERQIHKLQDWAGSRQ

[5] = tested on: GPCRs coupled with Gαq (LPA); assay: Intracellular Ca2+ response to LPA, HEK cells; format: cell-based, human
Method in brief: (§1)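 Cross-desensitization in HEK293 cells stably expressing kB1R, loaded with fura-2 (2 μM, 60 min, 37 °C) on polylysine coverslips. Cells were given thrombin or LPA followed by kB1R agonist, or kB1R agonist first and then thrombin or LPA. [Ca²⁺]i was read as 510 nm emission at 340/380 nm excitation.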

kB1R [6] = target: T1, kB1R; assay: Intracellular Ca2+ response; format: cell-based; settings: for effect of pre-stimulation on kB1R response: kB1R expressing cells, discussion summary
Method in brief: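 Receptor-expressing HEK cells were grown to 80% confluence on polylysine-coated glass coverslips. They were loaded with 2 μM fura-2/AM for 60 min at 37 °C. For pre-stimulation, cells received vehicle or a kinin agonist (e.g. 1 μM BK) for 10 min, then a kB1R agonist. The [Ca²⁺]i rise was quantified as area under the curve and plotted against log dose; n=3, mean ± SE.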

[7] = tested on: protease activated receptor; assay: Intracellular Ca2+ response to thrombin, HEK cells; format: cell-based, human
Method in brief: as §1

[8] = HEK cells stably expressing kB1R
[9] = HEK cells stably expressing kB1R or kB2R

des-Arg^9 -HOE-140 [des-Arg-HOE140]
inhibition of [3H]-DAKD binding, without acid washing (kB1R [1]): ~ 80%

des-Arg^10-kallidin [DAKD]
increase in TER [2]: substantial and prolonged | IP3 turnover response (kB1R [3]): responded robustly | inhibition of [3H]-DAKD binding, without acid washing (kB1R [1]): ~ 80% | arachidonic acid release response (kB1R [4]): responded robustly | calcium response to 1 μM KD added after pre-stimulation with kB1R agonist (kB2R): second robust increase | effect of kB1R agonist on calcium response to subsequent LPA [5, 8]: did not reduce the calcium response

lysophosphatidic acid [LPA]
effect of LPA on kB1R response to subsequent DAKD (kB1R [6]; [8]): did not decrease the kB1R response | effect of pre-stimulation on kB1R response (kB1R [6]): did not reduce the kB1R response | increase in [Ca2+]i by LPA ([5]; HEK cells expressing kB1R): relatively lower calcium response than thrombin | cross-desensitization between kB1R, kB2R and LPA [5, 9]: Lack of cross-desensitization

thrombin
effect of thrombin on increase in [Ca2+]i induced by subsequent DABK (1 μM) (kB1R [6]; [8]): did not inhibit the increase in [Ca^2+]i | effect of pre-stimulation on kB1R response (kB1R [6]): did not reduce the kB1R response | increase in [Ca2+]i by thrombin [7, 8]: large increase in [Ca^2+]i | cross-desensitization between kB1R, kB2R and thrombin [7, 9]: Lack of cross-desensitization
